Test results taken from ChEMBL document CHEMBL3774376, “Synthesis, and anticonvulsant activity of new amides derived from 3-methyl- or 3-ethyl-3-methyl-2,5-dioxo-pyrrolidin-1-yl-acetic acids” (Bioorg Med Chem, 2016).
Activity calls are given as the source filed them. The calls are words filed in the database; no cut-off is given here.

Tests used:
Mus musculus [1] = assay: Anticonvulsant activity in CD1 albino mouse assessed as protection against maximal electroshock-induced seizures at 100 to 300 mg/kg, ip after 4 hrs; type: functional; details: read-out: MED
Rattus norvegicus = species: Rattus norvegicus; assay: Displacement of [3H]BTX from voltage-sensitive Na+ channel site 2 in rat cerebral cortex synaptoneurosomes at 100 uM after 60 mins by liquid scintillation spectroscopic analysis; type: tissue-based
Procedure, shortened: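 Cerebral cortex synaptoneurosomes from rat, tested at 100 µM for inhibition of specific [3H]BTX binding to the voltage-sensitive Na+ channel site 2. Reported as % inhibition of control specific binding; run commercially.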

Mus musculus [2] = assay: Protection index, ratio of TD50 for CD1 albino mouse to ED50 for protection against subcutaneous pentylenetetrazole-induced seizures in CD1 albino mouse
Procedure, shortened: (§1)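 Quantitation in male CD-1 mice dosed ip at the previously estimated time of peak effect. Seizures were induced by MES or by sc pentylenetetrazole 85 mg/kg; rotarod at 10 rpm assessed motor impairment. Groups of six, at least three doses giving 10-90% effect.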

Mus musculus [3] = assay: Antinociceptive activity in CD1 albino mouse assessed as reduction of formalin-induced licking response in inflammatory phase at 32.08 mg/kg, ip preincubated for 4 hrs measured after 15 to 20 mins; type: functional; design: scale not given: the % may be the effect or the level left
Mus musculus [4] = assay: Neurotoxicity in CD1 albino mouse assessed as acute motor impairment at 300 mg/kg, ip measured after 0.5 hrs by rotarod test; type: toxicity, organism-based; details: in vivo
Procedure, shortened: (§2)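 Male CD-1 mice given 30, 100 or 300 mg/kg ip in 0.5% methylcellulose, tested at 0.5 and 4 h. Motor impairment was scored as failure to keep balance for at least 1 min on a rod rotating at 10 rpm. Minimum dose causing impairment reported.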

Mus musculus [5] = assay: Local anesthetic activity in CD1 albino mouse assessed prolongation of time reaction at 1 % concentration after 20 secs by tail immersion test relative to vehicle control; type: functional
Procedure, shortened: (§3)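 Compound at 1 or 2% in 0.5% methylcellulose, injected sc (0.2 ml) about 1 cm from the tail root of male CD-1 mice. After 15 min, the distal 3 cm of the tail was immersed in 50 ± 0.5 °C water and withdrawal time measured, cut off at 20 s. n=8; mean ± SEM; % prolongation relative to vehicle.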

Mus musculus [6] = assay: Anticonvulsant activity in CD1 albino mouse assessed as protection against subcutaneous pentylenetetrazole-induced seizures at 300 mg/kg, ip after 0.5 hrs; type: functional, organism-based
Procedure, shortened: (§4)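 Male CD-1 mice (16-26 g), compounds ip in 0.5% methylcellulose/water at 30, 100 or 300 mg/kg, 3-4 per group. At 0.5 or 4 h, pentylenetetrazole 85 mg/kg was injected sc. Protection was absence of clonic convulsions (at least 5 s) over a 30 min observation. Minimum active dose recorded.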

Mus musculus [7] = assay: Antinociceptive activity in CD1 albino mouse assessed as reduction of formalin-induced licking response in inflammatory phase at 32.08 mg/kg, ip preincubated for 4 hrs measured after 25 to 30 mins; type: functional; design: scale not given: the % may be the effect or the level left
[8] = Neurotoxicity in ip dosed CD1 albino mouse assessed as acute motor impairment by rotarod test; type: toxicity, organism-based; details: in vivo; procedure, shortened: as §1
Mus musculus [9] = assay: Neurotoxicity in CD1 albino mouse assessed as acute motor impairment at 100 to 300 mg/kg, ip after 4 hrs by rotarod test; type: toxicity, organism-based; details: in vivo; procedure, shortened: as §2
Mus musculus [10] = assay: Antinociceptive activity in CD1 albino mouse assessed as reduction of formalin-induced licking response in neurogenic phase at 32.08 mg/kg, ip preincubated for 4 hrs measured after 5 mins; type: functional; design: scale not given: the % may be the effect or the level left
Mus musculus [11] = assay: Anticonvulsant activity in ip dosed CD1 albino mouse assessed as time to peak effect; type: functional; procedure, shortened: as §1
Mus musculus [12] = assay: Anticonvulsant activity in CD1 albino mouse assessed as protection against subcutaneous pentylenetetrazole-induced seizures at 300 mg/kg, ip after 4 hrs; type: functional, organism-based; procedure, shortened: as §4
Mus musculus [13] = assay: Anticonvulsant activity in ip dosed CD1 albino mouse assessed as protection against subcutaneous pentylenetetrazole-induced seizures; type: functional; procedure, shortened: as §1
Mus musculus [14] = assay: Anticonvulsant activity in CD1 albino mouse assessed as protection against maximal electroshock-induced seizures at 100 to 300 mg/kg, ip after 0.5 hrs; type: functional; details: read-out: MED
Mus musculus [15] = assay: Anticonvulsant activity in ip dosed CD1 albino mouse assessed as protection against maximal electroshock-induced seizures; type: functional
Mus musculus [16] = species: Mus musculus; assay: Protection index, ratio of TD50 for CD1 albino mouse to ED50 for protection against maximal electroshock-induced seizures in CD1 albino mouse; procedure, shortened: as §1
Mus musculus [17] = assay: Local anesthetic activity in CD1 albino mouse assessed prolongation of time reaction at 2 % concentration after 20 secs by tail immersion test relative to vehicle control; type: functional; procedure, shortened: as §3
Mus musculus [18] = assay: Anticonvulsant activity in CD1 albino mouse assessed as protection against maximal electroshock-induced seizures at 300 mg/kg, ip after 4 hrs; type: functional, organism-based
Mus musculus [19] = assay: Anticonvulsant activity in CD1 mouse assessed as protection against 32 mA-current- for 3 secs induced seizure at 100 mg/kg, ip after 0.5 hrs by 6Hz psychomotor seizure test; type: functional
Procedure, shortened: (§5)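 Male CD-1 mice given 100 mg/kg ip in 0.5% methylcellulose, four per time point. Corneal stimulation at 32 mA, 0.2 ms monopolar rectangular pulses at 6 Hz for 3 s, from a constant-current device. A mouse was protected if it resumed normal exploratory behavior within 10 s. Reported as number protected over number tested.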

Mus musculus [20] = assay: Antinociceptive activity in CD1 albino mouse assessed as reduction of formalin-induced licking response in neurogenic phase at 69.05 mg/kg, ip preincubated for 30 mins measured after 5 mins; type: functional, organism-based
Mus musculus [21] = assay: Antinociceptive activity in CD1 albino mouse assessed as reduction of formalin-induced licking response in inflammatory phase at 69.05 mg/kg, ip preincubated for 30 mins measured after 15 to 20 mins; type: functional; design: scale not given: the % may be the effect or the level left
Mus musculus [22] = assay: Anticonvulsant activity in CD1 albino mouse assessed as protection against subcutaneous pentylenetetrazole-induced seizures at 100 to 300 mg/kg, ip after 0.5 hrs; type: functional; details: CD1, 0.5 h, read-out: MED; procedure, shortened: as §4
Mus musculus [23] = assay: Anticonvulsant activity in CD1 mouse assessed as protection against 32 mA-current- for 3 secs induced seizure at 100 mg/kg, ip after 0.25 hrs by 6Hz psychomotor seizure test; type: functional; procedure, shortened: as §5
Mus musculus [24] = assay: Neurotoxicity in CD1 albino mouse assessed as acute motor impairment at 300 mg/kg, ip after 4 hrs by rotarod test; type: toxicity, organism-based; details: in vivo; procedure, shortened: as §2
Mus musculus [25] = assay: Anticonvulsant activity in CD1 mouse assessed as protection against 32 mA-current- for 3 secs induced seizure at 100 mg/kg, ip after 2 hrs by 6Hz psychomotor seizure test; type: functional, organism-based; procedure, shortened: as §5
Mus musculus [26] = assay: Antinociceptive activity in CD1 albino mouse assessed as reduction of formalin-induced licking response in neurogenic phase at 69.05 mg/kg, ip preincubated for 30 mins measured after 25 to 30 mins; type: functional; design: scale not given: the % may be the effect or the level left
Mus musculus [27] = assay: Neurotoxicity in CD1 albino mouse assessed as acute motor impairment at 100 to 300 mg/kg, ip after 0.5 hrs by rotarod test; type: toxicity, organism-based; details: in vivo; procedure, shortened: as §2
Mus musculus [28] = assay: Antinociceptive activity in CD1 albino mouse assessed as reduction of formalin-induced licking response in inflammatory phase at 75.60 mg/kg, ip preincubated for 4 hrs measured after 20 to 25 mins; type: functional; design: scale not given: the % may be the effect or the level left
Mus musculus [29] = assay: Antinociceptive activity in CD1 albino mouse assessed as reduction of formalin-induced licking response in inflammatory phase at 75.60 mg/kg, ip preincubated for 4 hrs measured after 15 to 20 mins; type: functional; design: scale not given: the % may be the effect or the level left
Mus musculus [30] = assay: Antinociceptive activity in CD1 albino mouse assessed as reduction of formalin-induced licking response in neurogenic phase at 75.60 mg/kg, ip preincubated for 4 hrs measured after 5 mins; type: functional; design: scale not given: the % may be the effect or the level left
Mus musculus [31] = assay: Anticonvulsant activity in CD1 albino mouse assessed as protection against subcutaneous pentylenetetrazole-induced seizures at 100 to 300 mg/kg, ip after 4 hrs; type: functional; details: CD1, 4 h, read-out: MED; procedure, shortened: as §4
Mus musculus [32] = assay: Antinociceptive activity in CD1 albino mouse assessed as reduction of formalin-induced licking response in inflammatory phase at 75.60 mg/kg, ip preincubated for 4 hrs measured after 25 to 30 mins; type: functional; design: scale not given: the % may be the effect or the level left

Structure (SMILES)	minimal effective dose (Mus musculus [1]) [mg/kg]	inhibition (Rattus norvegicus) [%]	Ratio TD50/ED50 (Mus musculus [2])	Activity (Mus musculus [4])	TD50 [8] [mg/kg]	Time (Mus musculus [11]) [h]	Activity (Mus musculus [12])	ED50 (Mus musculus [13]) [mg/kg]	minimal effective dose (Mus musculus [14]) [mg/kg]	ED50 (Mus musculus [15]) [mg/kg]	Ratio TD50/ED50 (Mus musculus [16])	Activity (Mus musculus [17]) [%]	minimal effective dose (Mus musculus [22]) [mg/kg]	Activity (Mus musculus [24])	other results
CC1CC(=O)N(CC(=O)N2CCN(c3ccc(Cl)cc3)CC2)C1=O (stereo unspecified)	30	20.9	>2	Non-toxic	> 500	4	inactive	> 250	100	32.1	>15.59	124			Activity (Mus musculus [3]): 91%; Activity (Mus musculus [5]): 26%; Activity (Mus musculus [6]): inactive; Activity (Mus musculus [7]): 86%; MTC (Mus musculus [9]): 300 mg/kg; Activity (Mus musculus [10]): 76%
CCC1(C)CC(=O)N(CC(=O)N2CCN(c3ccc(F)cc3)CC2)C1=O (stereo unspecified)		32.5	1.47		191	0.5	inactive	130	100	69	2.76	61	100	Non-toxic	Activity (Mus musculus [18]): inactive; Activity (Mus musculus [19]): 75%; Activity (Mus musculus [20]): inactive; Activity (Mus musculus [21]): 93%; Activity (Mus musculus [23]): 75%; Activity (Mus musculus [25]): inactive; Activity (Mus musculus [26]): 92%; MTC (Mus musculus [27]): 300 mg/kg
CC1CC(=O)N(CC(=O)N2CCN(c3ccc(Cl)c(Cl)c3)CC2)C1=O (stereo unspecified)	100	33.4	4.86	Non-toxic	263	1		54.1	300	75.6	3.48	14	100	Non-toxic	Activity (Mus musculus [28]): 95%; Activity (Mus musculus [29]): 100%; Activity (Mus musculus [30]): 61%; minimal effective dose (Mus musculus [31]): 100 mg/kg; Activity (Mus musculus [32]): 95%
